The target in assay [1] is Glutamate NMDA receptor. The assay is described as follows: Displacement of [3H]MK-801 from NMDA receptor in rat brain in presence of 100 uM spermine. The format is tissue-based. In outline:
(§1)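 [³H]MK-801 at 5 nM is bound to rat brain membranes, with the co-agonists glutamic acid and glycine added. Incubation lasts 2 h, close to equilibrium. Nonspecific binding is binding to closed channels: no glutamate or glycine, with D-APV and 5,7-DCKA added. The standard buffer is 50 mM Tris, switched to 10 mM Tris for buffer-sensitive inhibition. Replicate counts are given per value.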
On the technique in general: Displacement assays read how much labelled ligand stays bound in the presence of the test substance.

Assay [2] addresses Glutamate NMDA receptor. The assay is described as follows: Displacement of [3H]MK-801 from rat brain NMDA receptor. In outline: as §1
Assay [3] addresses Glutamate NMDA receptor. The assay is described as follows: Displacement of [3H]MK801 from rat brain NMDA receptor in presence of 30 uM spermine. The essentials:
as §1

Assay [4] has as its target Glutamate NMDA receptor. The assay is described as follows: Stimulation of [3H]MK-801 binding to rat brain NMDA receptor. In outline:
as §1

Drawing on ChEMBL document CHEMBL1142883, “New polyamine-sensitive inhibitors of the NMDA receptor: syntheses and pharmacological evaluation” (Eur J Med Chem, 2007), this text covers spermine attenuation ratio, IC50 and EC50 for 35 compounds.

Molecules are shown by their SMILES.

As usually defined, the IC50 is the concentration that inhibits the measured activity by half. With `NCCCCCCCCc1ccc(Cc2ccccc2CN)s1`, the spermine attenuation ratio at Glutamate NMDA receptor [1] came to 2.96. At Glutamate NMDA receptor [2], this compound gave an IC50 of 1.13 µM.

Regarding `NCCCCc1ccc(CCCCNC(=O)CC(N)c2ccccc2)s1` (stereo unspecified), on Glutamate NMDA receptor [3], the spermine attenuation ratio worked out at 15. Also, the IC50 on Glutamate NMDA receptor [2] stood at 6.81 µM.

For `NCCCCCCCCc1ccc(CCCCN)s1`, the spermine attenuation ratio is 8.84 at Glutamate NMDA receptor [1] and 15.1 at Glutamate NMDA receptor [3]. Moreover, at Glutamate NMDA receptor [2], the IC50 was determined as 0.54 µM.

Take `C=CCNCCCCCCCCc1ccc(CCCCNCC=C)s1`: at Glutamate NMDA receptor [1], the spermine attenuation ratio was found to be 6.57. The same compound showed an IC50 at Glutamate NMDA receptor [2] of 13.3 µM.

Regarding `Cc1cc(CCCCCCCCN)sc1CCCCN`, on Glutamate NMDA receptor [1], the spermine attenuation ratio is 4.07. This compound yielded an IC50 on Glutamate NMDA receptor [2] of 1.08 µM.

Turning to `NCCCCCCCCNC(=O)CCN`, the spermine attenuation ratio on Glutamate NMDA receptor [3] is 75. Moreover, the IC50 at Glutamate NMDA receptor [2] was found to be 53 µM.

Regarding `CNCCCCCCCCc1ccc(CCCCNC)s1`, the spermine attenuation ratio at Glutamate NMDA receptor [1] worked out at 7.7. On Glutamate NMDA receptor [2], this compound yielded an IC50 of 5.3 µM.

Consider `c1ccc(CNCCCCCCCCc2ccc(CCCCNCc3ccccc3)s2)cc1`, for which the spermine attenuation ratio at Glutamate NMDA receptor [1] stood at 0.98. The IC50 on Glutamate NMDA receptor [2] was found to be 8.67 µM.

For `Cc1cc(CCCCN)sc1CCCCCCCCN`, at Glutamate NMDA receptor [1], the spermine attenuation ratio turned out to be 3.9. This compound also came in with an IC50 on Glutamate NMDA receptor [2] of 1.62 µM.

As for `CC(CN)C(=O)NCCCCc1ccc(CCCCN)s1` (stereo unspecified), at Glutamate NMDA receptor [3], the spermine attenuation ratio turned out to be 10.3. At Glutamate NMDA receptor [2], this compound came in with an IC50 of 24.7 µM.

In the case of `CCc1cc(CCCCN)sc1CCCCCCCCN`, on Glutamate NMDA receptor [1], the spermine attenuation ratio stood at 2.67. The compound further yielded an IC50 on Glutamate NMDA receptor [2] of 3.23 µM.

Take `CC(N)CC(=O)NCCCCc1ccc(CCCCN)s1` (stereo unspecified): the spermine attenuation ratio at Glutamate NMDA receptor [3] is 65.4. On Glutamate NMDA receptor [2], this compound came in with a concentration for half-maximal inhibition (IC50) of 2.21 µM.

Regarding `CNCCCCCCCCc1ccc(CC2CCNCC2)s1`, the spermine attenuation ratio at Glutamate NMDA receptor [1] was found to be 8.58. Further, the IC50 on Glutamate NMDA receptor [2] stood at 2.48 µM.

For the compound `NCCCCc1ccc(CCCCNC(=O)C(CN)c2ccccc2)s1` (stereo unspecified), the spermine attenuation ratio on Glutamate NMDA receptor [3] is 10.1. On Glutamate NMDA receptor [2], the IC50 came to 11.7 µM.

For the compound `NCCCCCCCCc1ccc(CCCN)s1`, at Glutamate NMDA receptor [3], the spermine attenuation ratio turned out to be 9.57. For the same compound, the IC50 at Glutamate NMDA receptor [2] was determined as 5.47 µM.

Turning to `NCCCCc1ccc(CCCCNCCCN)s1`, the spermine attenuation ratio at Glutamate NMDA receptor [3] was 29. On Glutamate NMDA receptor [2], this compound had a concentration for half-maximal inhibition (IC50) of 5.2 µM.

Turning to `NCCCCCCCCc1ccc(CC2CCNCC2)s1`, the spermine attenuation ratio at Glutamate NMDA receptor [1] amounted to 9.07. Also, the IC50 at Glutamate NMDA receptor [2] stood at 0.63 µM.

Consider `N=C(N)NCCCCCCc1ccc(CCNC(=N)N)s1`, for which the spermine attenuation ratio at Glutamate NMDA receptor [3] is 23.4. Also, the IC50 at Glutamate NMDA receptor [2] was determined as 1.04 µM.

In the case of `CN(C)CCCCCCCCc1ccc(CCCCN(C)C)s1`, the spermine attenuation ratio at Glutamate NMDA receptor [1] was 2.79. For the same compound, on Glutamate NMDA receptor [2], the IC50 turned out to be 358 µM.

`N=C(N)NCCCCCCCc1ccc(CCCNC(=N)N)s1`: the spermine attenuation ratio at Glutamate NMDA receptor [3] stood at 7.47. Also, the IC50 on Glutamate NMDA receptor [2] is 0.74 µM.

`NCCCCc1ccc(CCNC(=O)CNC(=O)CN)s1`: the spermine attenuation ratio on Glutamate NMDA receptor [3] is 5.48. Besides, the concentration for half-maximal inhibition (IC50) at Glutamate NMDA receptor [2] is 111 µM.

For the compound `NCCCCc1ccc(CCCCN(CC[C@@H](N)Cc2ccccc2)Cc2ccccc2)s1`, on Glutamate NMDA receptor [3], the spermine attenuation ratio came to 1.66. In addition, the half-maximal inhibitory concentration (IC50) at Glutamate NMDA receptor [2] is 9.62 µM.

As for `NCCCCCCCCc1ccc(CCCCN)cc1`, the spermine attenuation ratio at Glutamate NMDA receptor [1] stood at 7.95. Moreover, on Glutamate NMDA receptor [2], the 50% inhibitory concentration (IC50) was determined as 0.87 µM.

`N=C(N)NCCCCCCCCc1ccc(CCCCNC(=N)N)s1`: the spermine attenuation ratio at Glutamate NMDA receptor [3] is 3.95. For the same compound, the IC50 on Glutamate NMDA receptor [2] worked out at 0.77 µM.

Consider `NCCCCc1ccc(Cc2ccc(CCCCN)s2)s1`, for which, at Glutamate NMDA receptor [3], the spermine attenuation ratio worked out at 16.8. For the same compound, the IC50 on Glutamate NMDA receptor [2] turned out to be 1.76 µM.

In the case of `NCCCCc1ccc(CCOCCOCCN)s1`, the spermine attenuation ratio at Glutamate NMDA receptor [3] came out at 16.8. Further, the IC50 on Glutamate NMDA receptor [2] amounted to 4.2 µM.

With `NCCCCc1ccc(CCCCNC(=O)CCN)s1`, the spermine attenuation ratio at Glutamate NMDA receptor [3] turned out to be 51.4. Besides, on Glutamate NMDA receptor [2], the IC50 turned out to be 1.19 µM.

For `CN(C)CCCCCCCCc1ccc(CC2CCNCC2)s1`, the spermine attenuation ratio on Glutamate NMDA receptor [1] turned out to be 7.67. In addition, the IC50 at Glutamate NMDA receptor [2] came to 15.2 µM.

Consider `N=C(N)NCCCCCCCCc1ccc(CCCNC(=N)N)s1`, for which the spermine attenuation ratio at Glutamate NMDA receptor [3] was 6.29. In addition, the IC50 at Glutamate NMDA receptor [2] is 0.31 µM.

Broadly, the EC50 is the concentration needed to bring the measured effect to its halfway point. Compound `NCCCCc1ccc(CCNCCNCCN)s1` came in with an EC50 at Glutamate NMDA receptor [4] of 1.9 µM. The same compound returned a half-inhibitory concentration (IC50) on Glutamate NMDA receptor [2] of 282 µM.

For the compound `NCCCCC#CCCCCCCCCN`, the spermine attenuation ratio on Glutamate NMDA receptor [1] turned out to be 5.38. Besides, the concentration for half-maximal inhibition (IC50) on Glutamate NMDA receptor [2] was 6.73 µM.

As to `NCCCCCCCCCCCCCCN`, on Glutamate NMDA receptor [1], the spermine attenuation ratio worked out at 6.94. The same compound yielded an IC50 on Glutamate NMDA receptor [2] of 5.28 µM.

On to `NCCCCc1ccc(CCCCN(Cc2ccccc2)C(=O)C[C@@H](N)Cc2ccccc2)s1`, for which the spermine attenuation ratio at Glutamate NMDA receptor [3] turned out to be 1.71. On Glutamate NMDA receptor [2], this compound registered an IC50 of 13.4 µM.

For `NCCCCCCCCCCCCN`, the spermine attenuation ratio on Glutamate NMDA receptor [3] was found to be 34.6. Moreover, the IC50 on Glutamate NMDA receptor [2] was found to be 7.05 µM.

Consider `CCCNCCCCCCCCc1ccc(CCCCNCCC)s1`, for which the spermine attenuation ratio on Glutamate NMDA receptor [1] stood at 2.98. The compound further returned a half-inhibitory concentration (IC50) on Glutamate NMDA receptor [2] of 114 µM.
